Test results reported in ChEMBL document CHEMBL2396601, “Synthesis and antiprotozoal activity of dicationic m-terphenyl and 1,3-dipyridylbenzene derivatives” (J Med Chem, 2013).
Activity calls are given as the source filed them. The rule behind the calls is not given here.

test system: Trypanosoma brucei rhodesiense; experiment: Antiprotozoal activity against Trypanosoma brucei rhodesiense STIB900 infected in NMRI mouse assessed as host mean survival days at 25 mg/kg, po qd for 4 days; format: functional; conditions: not given
Method in brief: (§1)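 Acute-stage HAT mouse model infected with STIB900. Cure means survival to 60 days after infection with no parasitemia relapse. Mean survival days are counted from infection and use every mouse: relapsed mice, plus cured mice entered as >60 days.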

| Compound | MSD [days] |
| --- | --- |
| CO/N=C(\N)c1cccc(-c2cccc(-c3cccc(/C(N)=N\OC)c3)c2)c1.Cl.Cl | 17.25 |
| CO/N=C(/N)c1ccc(-c2cccc(-c3ccc(/C(N)=N\OC)cc3)c2)cc1.Cl.Cl | >34.25 |
| Cl.Cl.N/C(=N\O)c1cccc(-c2cccc(-c3cccc(/C(N)=N\O)c3)c2)c1 | 7.25 |

test system: not listed separately; experiment: Selectivity index, ratio of IC50 for rat L6 cells to IC50 for Plasmodium falciparum K1; format: toxicity, cell-based; conditions: L6 cells, read-out: Ratio IC50
Method in brief: (§2)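 Selectivity index is IC50 against L6 rat myoblast cells divided by IC50 against the named parasite.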

| Compound | selectivity ratio |
| --- | --- |
| CO/N=C(\N)c1cccc(-c2cccc(-c3cccc(/C(N)=N\OC)c3)c2)c1.Cl.Cl | 2 |
| Cl.Cl.Cl.N=C(Nc1cccc(-c2cc(Cl)cc(-c3cccc(NC(=N)c4ccccn4)c3)c2)c1)c1ccccn1 | 450 |
| CO/N=C(/N)c1ccc(-c2cccc(-c3ccc(/C(N)=N\OC)cc3)c2)cc1.Cl.Cl | < 2 |
| Cl.N=C(N)c1ccc(-c2cccc(-c3ccc(C(=N)N)cn3)c2)nc1 | > 3760 |
| Cl.Cl.N/C(=N\O)c1cccc(-c2cccc(-c3cccc(/C(N)=N\O)c3)c2)c1 | < 1 |

test system: Trypanosoma cruzi; experiment: Antiprotozoal activity against intracellular amastigote form of Trypanosoma cruzi Tulahuen C2C4 expressing LacZ infected in rat L6 cells after 48 hrs; format: functional, organism-based; conditions: Tulahuen C2C4, L6, 48 h
Method in brief: (§3)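 Uses T. b. rhodesiense STIB900, T. cruzi Tulahuen C2C4 LacZ intracellular amastigotes, or L6 rat myoblasts depending on line.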

| Compound | IC50 [µM] |
| --- | --- |
| CO/N=C(\N)c1cccc(-c2cccc(-c3cccc(/C(N)=N\OC)c3)c2)c1.Cl.Cl | 24.1 |
| Cl.Cl.Cl.N=C(Nc1cccc(-c2cc(Cl)cc(-c3cccc(NC(=N)c4ccccn4)c3)c2)c1)c1ccccn1 | 0.053 |
| CO/N=C(/N)c1ccc(-c2cccc(-c3ccc(/C(N)=N\OC)cc3)c2)cc1.Cl.Cl | 92.6 |
| Cl.Cl.N/C(=N\O)c1cccc(-c2cccc(-c3cccc(/C(N)=N\O)c3)c2)c1 | 11.2 |

test system: L6; experiment: Cytotoxicity against rat L6 cells after 72 hrs by Alamar Blue assay; format: cell-based; conditions: L6, 72 h; method in brief: as §3

| Compound | IC50 [µM] |
| --- | --- |
| CO/N=C(\N)c1cccc(-c2cccc(-c3cccc(/C(N)=N\OC)c3)c2)c1.Cl.Cl | 20.3 |
| Cl.Cl.Cl.N=C(Nc1cccc(-c2cc(Cl)cc(-c3cccc(NC(=N)c4ccccn4)c3)c2)c1)c1ccccn1 | 2.5 |
| CO/N=C(/N)c1ccc(-c2cccc(-c3ccc(/C(N)=N\OC)cc3)c2)cc1.Cl.Cl | 19.2 |
| Cl.Cl.N/C(=N\O)c1cccc(-c2cccc(-c3cccc(/C(N)=N\O)c3)c2)c1 | 5.6 |

test system: Leishmania amazonensis; experiment: Antiprotozoal activity against intracellular amastigote form of Leishmania amazonensis infected in CD1 mouse macrophages after 72 hrs by […]; format: functional, organism-based; conditions: not given

| Compound | IC50 [µM] |
| --- | --- |
| Cl.Cl.Cl.N=C(Nc1cccc(-c2cc(Cl)cc(-c3cccc(NC(=N)c4ccccn4)c3)c2)c1)c1ccccn1 | 0.095 |

test system: Trypanosoma brucei rhodesiense; experiment: Antiprotozoal activity against Trypanosoma brucei rhodesiense STIB900 infected in NMRI mouse assessed as host mean survival days at 5 mg/kg, ip qd for 4 days; format: functional; conditions: route intraperitoneal; method in brief: as §1

| Compound | MSD [days] |
| --- | --- |
| Cl.N=C(N)c1ccc(-c2cccc(-c3ccc(C(=N)N)cn3)c2)nc1 | >60 |

test system: Trypanosoma brucei rhodesiense; experiment: Antiprotozoal activity against Trypanosoma brucei rhodesiense STIB900 infected in NMRI mouse assessed as host mean survival days at 10 mg/kg, ip; format: functional; conditions: route intraperitoneal; method in brief: as §1

| Compound | MSD [days] |
| --- | --- |
| Cl.N=C(N)c1ccc(-c2cccc(-c3ccc(C(=N)N)cn3)c2)nc1 | >60 |

test system: Mus musculus; experiment: Toxicity in BALB/c mouse assessed as tremors measured after second dose at 30 mg/kg, ip qd for 5 days; format: organism-based; design: dose 30 mg/kg, route intraperitoneal; conditions: in vivo, 120 h
Method in brief: (§4)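 Tolerability check before efficacy testing in uninfected BALB/c mice, groups of two, given 30 mg/kg ip daily for five days. Watched for overt toxicity signs such as tremors and hyperactivity after each dose. Mice showing adverse effects were euthanized.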

| Compound | Activity |
| --- | --- |
| Cl.Cl.Cl.N=C(Nc1cccc(-c2cc(Cl)cc(-c3cccc(NC(=N)c4ccccn4)c3)c2)c1)c1ccccn1 | Toxic |

test system: not listed separately; experiment: Selectivity index, ratio of IC50 for rat L6 cells to IC50 for Trypanosoma brucei rhodesiense STIB900; format: toxicity, cell-based; conditions: L6 cells, read-out: Ratio IC50; method in brief: as §2

| Compound | selectivity ratio |
| --- | --- |
| CO/N=C(\N)c1cccc(-c2cccc(-c3cccc(/C(N)=N\OC)c3)c2)c1.Cl.Cl | 2 |
| Cl.Cl.Cl.N=C(Nc1cccc(-c2cc(Cl)cc(-c3cccc(NC(=N)c4ccccn4)c3)c2)c1)c1ccccn1 | 133 |
| CO/N=C(/N)c1ccc(-c2cccc(-c3ccc(/C(N)=N\OC)cc3)c2)cc1.Cl.Cl | 4 |
| Cl.N=C(N)c1ccc(-c2cccc(-c3ccc(C(=N)N)cn3)c2)nc1 | > 8820 |
| Cl.Cl.N/C(=N\O)c1cccc(-c2cccc(-c3cccc(/C(N)=N\O)c3)c2)c1 | 2 |

test system: Mus musculus; experiment: Toxicity in BALB/c mouse assessed as hyperactivity measured after first dose at 30 mg/kg, ip qd for 5 days; format: organism-based; design: dose 30 mg/kg, route intraperitoneal; conditions: in vivo, 120 h; method in brief: as §4

| Compound | Activity |
| --- | --- |
| Cl.Cl.Cl.N=C(Nc1cccc(-c2cc(Cl)cc(-c3cccc(NC(=N)c4ccccn4)c3)c2)c1)c1ccccn1 | Toxic |

test system: Trypanosoma brucei rhodesiense; experiment: Antiprotozoal activity against Trypanosoma brucei rhodesiense STIB900 infected in NMRI mouse assessed as reduction of parasitemia relapse at 25 mg/kg, po qd for 4 days; format: functional, organism-based; design: dose 25 mg/kg; conditions: not given
Method in brief: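 Mouse model of acute (early) stage HAT with T. b. rhodesiense STIB900, groups of 4 mice. Amidines dosed intraperitoneally, 4 daily doses of 5 mg/kg or single doses; prodrugs dosed orally, 4 daily doses of 25 mg/kg. Cure means survival to 60 days after infection with no parasitemia relapse. Mean survival days counts all mice, with cured mice scored as >60 days.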

| Compound | Activity |
| --- | --- |
| CO/N=C(\N)c1cccc(-c2cccc(-c3cccc(/C(N)=N\OC)c3)c2)c1.Cl.Cl | inactive |
| Cl.Cl.N/C(=N\O)c1cccc(-c2cccc(-c3cccc(/C(N)=N\O)c3)c2)c1 | inactive |

test system: Plasmodium falciparum; experiment: Antiprotozoal activity against chloroquine-resistant Plasmodium falciparum K1 after 48 hrs by [3H]-hypoxanthine incorporation assay; format: functional, organism-based; conditions: not given

| Compound | IC50 [µM] |
| --- | --- |
| Cl.N=C(N)c1ccc(-c2cccc(-c3ccc(C(=N)N)cn3)c2)nc1 | 0.04 |

same assay, conditions: Plasmodium falciparum, K1

| Compound | IC50 [µM] |
| --- | --- |
| CO/N=C(\N)c1cccc(-c2cccc(-c3cccc(/C(N)=N\OC)c3)c2)c1.Cl.Cl | 9.31 |
| Cl.Cl.Cl.N=C(Nc1cccc(-c2cc(Cl)cc(-c3cccc(NC(=N)c4ccccn4)c3)c2)c1)c1ccccn1 | 0.006 |
| CO/N=C(/N)c1ccc(-c2cccc(-c3ccc(/C(N)=N\OC)cc3)c2)cc1.Cl.Cl | > 10 |
| Cl.Cl.N/C(=N\O)c1cccc(-c2cccc(-c3cccc(/C(N)=N\O)c3)c2)c1 | 8.23 |

test system: not listed separately; experiment: Selectivity index, ratio of IC50 for rat L6 cells to IC50 for Trypanosoma cruzi Tulahuen C2C4; format: toxicity, cell-based; conditions: read-out: Ratio IC50; method in brief: as §2

| Compound | selectivity ratio |
| --- | --- |
| CO/N=C(\N)c1cccc(-c2cccc(-c3cccc(/C(N)=N\OC)c3)c2)c1.Cl.Cl | < 1 |
| Cl.Cl.Cl.N=C(Nc1cccc(-c2cc(Cl)cc(-c3cccc(NC(=N)c4ccccn4)c3)c2)c1)c1ccccn1 | 47 |
| CO/N=C(/N)c1ccc(-c2cccc(-c3ccc(/C(N)=N\OC)cc3)c2)cc1.Cl.Cl | < 1 |
| Cl.Cl.N/C(=N\O)c1cccc(-c2cccc(-c3cccc(/C(N)=N\O)c3)c2)c1 | < 1 |

test system: Trypanosoma brucei rhodesiense; experiment: Antiprotozoal activity against Trypanosoma brucei rhodesiense STIB900 after 72 hrs by Alamar Blue assay; format: functional, organism-based; conditions: not given; method in brief: as §3

| Compound | IC50 [µM] |
| --- | --- |
| Cl.N=C(N)c1ccc(-c2cccc(-c3ccc(C(=N)N)cn3)c2)nc1 | 0.017 |

same assay, conditions: Trypanosoma brucei, STIB900, 72 h

| Compound | IC50 [µM] |
| --- | --- |
| CO/N=C(\N)c1cccc(-c2cccc(-c3cccc(/C(N)=N\OC)c3)c2)c1.Cl.Cl | 11.3 |
| Cl.Cl.Cl.N=C(Nc1cccc(-c2cc(Cl)cc(-c3cccc(NC(=N)c4ccccn4)c3)c2)c1)c1ccccn1 | 0.019 |
| CO/N=C(/N)c1ccc(-c2cccc(-c3ccc(/C(N)=N\OC)cc3)c2)cc1.Cl.Cl | 4.44 |
| Cl.Cl.N/C(=N\O)c1cccc(-c2cccc(-c3cccc(/C(N)=N\O)c3)c2)c1 | 2.55 |

test system: not listed separately; experiment: Selectivity index, ratio of IC50 for rat L6 cells to IC50 for Leishmania amazonensis; format: toxicity, cell-based; conditions: read-out: Ratio IC50; method in brief: as §2

| Compound | selectivity ratio |
| --- | --- |
| Cl.Cl.Cl.N=C(Nc1cccc(-c2cc(Cl)cc(-c3cccc(NC(=N)c4ccccn4)c3)c2)c1)c1ccccn1 | 26 |
